Measurements pooled from the literature.
Each line is one published result; the experiments were not run side by side.
Organism: Klebsiella pneumoniae
Effect on: microbial growth

CO[C@H]1/C=C/O[C@@]2(C)Oc3c(C)c(O)c4c(O)c(c(/C=N/N5CCN(C)CC5)c(O)c4c3C2=O)NC(=O)/C(C)=C\C=C\[C@H](C)[C@H](O)[C@@H](C)[C@@H](O)[C@@H](C)[C@H](OC(C)=O)[C@@H]1C  MIC (broth dilution; ATCC700603): 10 µM
CNC(=O)c1cc(Oc2ccc(NC(=O)Nc3ccc(Cl)c(C(F)(F)F)c3)cc2)ccn1  MIC (DSM30104): > 100 µM
CC1=NN(CNc2c(O)c(S(=O)(=O)O)cc3ccccc23)C(=O)C1=NNn1c(-c2ccccc2)nc2ccccc2c1=O  MIC (broth dilution; 24 h): 83.7 µM
CO[C@@H]1[C@@H](OC(N)=O)[C@@H](O)[C@H](Oc2ccc3c(O)c(NC(=O)c4ccc(O)c(CC=C(C)C)c4)c(=O)oc3c2C)OC1(C)C  MIC (broth dilution; ATCC700603): 160 µM
Cc1c(CN(C)C(=O)/C=C/c2cnc3c(c2)CC(NC(=O)OC(C)(C)C)C(=O)N3)oc2ccccc12 (centres unmarked)  MIC (broth dilution): > 32 µg/mL
CO/N=C(\C(=O)N[C@@H]1C(=O)N2C(C(=O)[O-])=C(C[N+]3(C)CCCC3)CS[C@H]12)c1csc(N)n1  MIC (broth dilution; ATCC700603): 1.3 µM
CN[C@@H]1[C@@H](O)[C@@H](O[C@@H]2[C@@H](O)[C@H](O[C@H]3OC(CNCCO)=CC[C@H]3N)[C@@H](N)C[C@H]2NC(=O)[C@@H](O)CCN)OC[C@]1(C)O  MIC: 0.25 to 0.5 µg/mL
CC1(C)S[C@@H]2[C@H](NC(=O)COc3ccccc3)C(=O)N2[C@H]1C(=O)O  MIC (18 h, clinical isolate): > 128 µg/mL
CN(C)[C@@H]1C(O)=C(C(N)=O)C(=O)[C@@]2(O)C(O)=C3C(=O)c4c(cc5ccc(CN6CC(C#N)C6)cc5c4O)C[C@H]3C[C@@H]12  MIC (broth dilution; ATCC13883): 16 µg/mL
CCC[C@@H]1C[C@@H](C(=O)N[C@@H]([C@H]2O[C@H](SC)[C@H](O)[C@@H](O)[C@H]2O)[C@H](C)Cl)N(C)C1  MIC (broth dilution; ATCC700603): 640 µM
O=C(O)c1cn(C2CC2)c2cc(N3CCNCC3)c(F)cc2c1=O  MIC (DSM30104): ≤ 0.03 µg/mL
CC(C)(O/N=C(\C(=O)N[C@@H]1C(=O)N2C(C(=O)[O-])=C(C[n+]3ccccc3)CS[C@H]12)c1csc(N)n1)C(=O)O  MIC (18 h, clinical isolate): > 128 µg/mL
O=[N+]([O-])c1ccc(/C=N/Nc2nc(Nc3ccccc3)nc(N3CCOCC3)n2)o1  MIC: > 120 µM
Cc1c(CN(C)C(=O)/C=C/c2cnc3c(c2)CC(CCN)C(=O)N3)oc2ccccc12.Cl (centres unmarked)  MIC (broth dilution; BAA1705): 16 µg/mL
C[C@H]1COc2c(N3CCN(C)CC3)c(F)cc3c(=O)c(C(=O)O)cn1c23  MIC (broth dilution; ATCC700603): 0.16 µM
CN(C)[C@@H]1C(O)=C(C(N)=O)C(=O)[C@@]2(O)C(O)=C3C(=O)c4c(cc5ccc(CN(C)S(C)(=O)=O)cc5c4O)C[C@H]3C[C@@H]12  MIC (broth dilution; ATCC13883): 32 µg/mL
CC1(C)S[C@@H]2[C@H](/N=C/N3CCCCCC3)C(=O)N2[C@H]1C(=O)O  MIC (broth dilution; ATCC700603): 2.5 µM
NC1CCCCc2c1[nH]c1cc(Cl)c(Cl)cc21 (centres unmarked)  MIC (broth dilution; ATCC10031): 2 µg/mL
CC1=NN(CNc2ccc(C(=O)O)cc2)C(=O)C1=NNn1c(-c2ccccc2)nc2ccccc2c1=O  MIC (broth dilution; 24 h): 50.5 µM
NCC[C@H](O)C(=O)N[C@@H]1C[C@H](N)[C@@H](O[C@H]2O[C@H](CN)[C@@H](O)[C@H](O)[C@H]2O)[C@H](O)[C@H]1O[C@H]1O[C@H](CO)[C@@H](O)[C@H](N)[C@H]1O  MIC: 1 µg/mL
CC1=NN(CNc2ccccc2[N+](=O)[O-])C(=O)C1=NNn1c(-c2ccccc2)nc2ccccc2c1=O  MIC (broth dilution; 24 h): 50.4 µM
NCCCNC1CCCCc2c1[nH]c1ccc(Br)cc21 (centres unmarked)  MIC (broth dilution; ATCC10031): 8 µg/mL
CN(C)[C@@H]1C(O)=C(C(N)=O)C(=O)[C@@]2(O)C(O)=C3C(=O)c4c(cc5ccc(-c6cccnc6)cc5c4O)C[C@H]3C[C@@H]12  MIC (broth dilution; ATCC13883): 32 µg/mL
CC[C@H]1OC(=O)[C@H](C)C(=O)[C@H](C)[C@@H](O[C@@H]2O[C@H](C)C[C@H](N(C)C)[C@H]2O)[C@](C)(OC)C[C@@H](C)C(=O)[C@H](C)[C@H]2N(CCCCn3cnc(-c4cccnc4)c3)C(=O)O[C@]12C  MIC (broth dilution; ATCC700603): 40 µM
CCCCCCC#Cc1cncc(-c2nnc(SCc3ccc([N+](=O)[O-])cc3)n2C)c1  MIC: ≥ 20 µg/mL
CC(=O)NCN1N=C(C)C(=NNn2c(-c3ccccc3)nc3ccccc3c2=O)C1=O  MIC (broth dilution; 24 h): 59.9 µM
CCCCCCC#Cc1cncc(-c2nnc(SCc3ccc(Cl)cc3)n2C)c1  MIC: ≥ 20 µg/mL
C=C[C@]1(C)C[C@@H](OC(=O)CS[C@@H]2C[C@H]3CC[C@@H](C2)N3C)[C@]2(C)[C@H](C)CC[C@]3(CCC(=O)[C@H]32)[C@@H](C)[C@@H]1O  MIC (broth dilution; ATCC700603): 160 µM
O=C(Nc1ccc(S(=O)(=O)c2nccs2)cc1)c1cc(N=Nc2nccs2)ccc1O  MIC (broth dilution): 100 µg/mL
